In ChEMBL document CHEMBL1156332, “Polysubstituted pyrazoles, part 6. Synthesis of some 1-(4-chlorophenyl)-4-hydroxy-1H-pyrazol-3-carbonyl derivatives linked to nitrogenous heterocyclic ring systems as potential antitumor agents” (2010):
Active and inactive are the calls of the source. No cut-off for these calls is given here.

Columns and labels:
Type in all cases: functional
[1] = system: OVCAR-5; assay: Growth inhibition of human OVCAR5 cells after 48 hrs by sulforhodamine B assay; details: OVCAR-5, 48 h
Procedure, shortened: (§1)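 NCI 60-line panel, five concentrations (0.01–100 µM) from DMSO stock diluted in medium with gentamicin. Cells were plated 24 h before dosing, with time-zero plates fixed at drug addition, then exposed 48 h at 37 °C, 5% CO₂. Adherent cells were fixed with cold TCA (10% final) and suspension cells with 16% TCA. Staining used 0.4% SRB, solubilised in 10 mM Tris and read at 515 nm. GI₅₀ was taken from log concentration–% growth curves.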

[2] = Cytotoxicity against human melanoma cells after 48 hrs by sulforhodamine B assay; details: Melanoma cell; for CC50: read-out: LC50 (the source's name)
Procedure, shortened: (§2)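 NCI five-dose screen: about 60 human tumour lines grouped into nine subpanels were plated and incubated 24 h before dosing. Compounds went in as DMSO stock and were diluted in medium to five final concentrations (0.01–100 µM). Exposure was 48 h continuous at 37 °C, 5% CO₂, followed by TCA fixation and SRB staining read at 515 nm. Per-line GI₅₀, TGI and LC₅₀ came from log concentration–% growth curves, averaged per subpanel as MG-MID.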

[3] = system: UACC-257; assay: Growth inhibition of human UACC257 cells after 48 hrs by sulforhodamine B assay; details: UACC-257, 48 h
Procedure, shortened: (§3)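 Adherent lines plated and held 24 h at 37 °C, 5% CO2, 100% humidity; time-zero plates TCA-fixed at drug addition. Drugs from DMSO stocks were made into five concentrations by 10-fold or half-log serial dilution and applied for 48 h continuous exposure. Cells were fixed with cold TCA (10% final) for 60 min at 4 °C, then stained with 0.4% SRB in 1% acetic acid for 10 min. Dye was solubilized in 10 mM Tris base and read at 515 nm. GI50 was taken from log concentration–growth curves.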

[4] = system: DU-145; assay: Growth inhibition of human DU145 cells after 48 hrs by sulforhodamine B assay; details: DU-145, 48 h; procedure, shortened: as §1
[5] = system: MDA-MB-435; assay: Growth inhibition of human MDA-MB-435 cells after 48 hrs by sulforhodamine B assay; details: MDA-MB-435, 48 h; procedure, shortened: as §1
[6] = system: SK-MEL-28; assay: Growth inhibition of human SK-MEL-28 cells after 48 hrs by sulforhodamine B assay; details: SK-MEL-28, 48 h; procedure, shortened: as §3
[7] = system: NCI-H226; assay: Growth inhibition of human NCI-H226 cells after 48 hrs by sulforhodamine B assay; details: NCI-H226, 48 h; procedure, shortened: as §1
[8] = system: OVCAR-4; assay: Growth inhibition of human OVCAR4 cells after 48 hrs by sulforhodamine B assay; details: OVCAR-4, 48 h; procedure, shortened: as §1
[9] = system: HL-60(TB); assay: Growth inhibition of human HL-60(TB) cells after 48 hrs by sulforhodamine B assay; details: HL-60, 48 h
Procedure, shortened: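 NCI 60-cell panel. Cells were preincubated 24 h at 37 °C in 5% CO2, then time-zero plates were TCA-fixed. Drugs were dissolved in DMSO and given at five concentrations (10-fold or half-log dilutions) for 48 h. Suspension cells were fixed with TCA (16% final), stained with 0.4% SRB and read at 515 nm. GI50 is the concentration giving 50% decrease in net growth, taken from log concentration–growth curves.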

[10] = system: LOX IMVI; assay: Growth inhibition of human LOXIMVI cells after 48 hrs by sulforhodamine B assay; procedure, shortened: as §1
[11] = system: PC-3; assay: Growth inhibition of human PC3 cells after 48 hrs by sulforhodamine B assay; details: PC-3, 48 h; procedure, shortened: as §1
[12] = system: A549; assay: Growth inhibition of human A549 cells after 48 hrs by sulforhodamine B assay; details: A549, 48 h; procedure, shortened: as §1
[13] = Cytotoxicity against human leukemia cells after 48 hrs by sulforhodamine B assay; details: Leukemia cell; procedure, shortened: as §2
[14] = system: OVCAR-3; assay: Growth inhibition of human OVCAR-3 cells after 48 hrs by sulforhodamine B assay; details: OVCAR-3, 48 h; procedure, shortened: as §1
[15] = system: EKVX; assay: Growth inhibition of human EKVX cells after 48 hrs by sulforhodamine B assay; procedure, shortened: as §1
[16] = system: SF-295; assay: Growth inhibition of human SF295 cells after 48 hrs by sulforhodamine B assay; details: SF-295, 48 h; procedure, shortened: as §1
[17] = system: SN12C; assay: Growth inhibition of human SN12C cells after 48 hrs by sulforhodamine B assay; procedure, shortened: as §3
[18] = system: K562; assay: Growth inhibition of human K562 cells after 48 hrs by sulforhodamine B assay; procedure, shortened: as §1
[19] = Growth inhibition of human NCI-H322 cells after 48 hrs by sulforhodamine B assay; details: NCI-H322, 48 h; procedure, shortened: as §1
[20] = system: SR; assay: Growth inhibition of human SR cells after 48 hrs by sulforhodamine B assay
Procedure, shortened: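 Suspension leukemia line pre-incubated 24 h at 37 °C, 5% CO2; time-zero plates fixed at drug addition. Five drug concentrations were made by serial dilution from DMSO stocks and applied for 48 h. Settled cells were fixed with 80% TCA (16% final), stained with 0.4% SRB in 1% acetic acid, solubilized in 10 mM Tris base, and read at 515 nm. GI50 = concentration giving 50% decrease in net growth.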

[21] = system: NCI/ADR-RES; assay: Growth inhibition of human NCI/ADR-RES cells after 48 hrs by sulforhodamine B assay; procedure, shortened: as §1
[22] = system: RXF 393; assay: Growth inhibition of human […] cells after 48 hrs by sulforhodamine B assay; details: RXF 393, 48 h; procedure, shortened: as §1
[23] = Cytotoxicity against human colon cancer cells after 48 hrs by sulforhodamine B assay; details: Cancer cell lines; procedure, shortened: as §2
[24] = system: SNB-19; assay: Growth inhibition of human SNB19 cells after 48 hrs by sulforhodamine B assay; details: SNB-19, 48 h; procedure, shortened: as §3
[25] = system: MOLT-4; assay: Growth inhibition of human MOLT4 cells after 48 hrs by sulforhodamine B assay; details: MOLT-4, 48 h; procedure, shortened: as §1
[26] = system: SK-MEL-2; assay: Growth inhibition of human SK-MEL-2 cells after 48 hrs by sulforhodamine B assay; procedure, shortened: as §3

| Compound | GI50 [1] | GI50 [2] | TGI [2] | CC50 [2] | GI50 [3] | GI50 [4] | GI50 [5] | GI50 [6] | GI50 [7] | GI50 [8] | GI50 [9] | GI50 [10] | GI50 [12] | GI50 [13] | TGI [13] | GI50 [14] | GI50 [15] | GI50 [16] | GI50 [17] | GI50 [19] | other results |
| --- | --- | --- | --- | --- | --- | --- | --- | --- | --- | --- | --- | --- | --- | --- | --- | --- | --- | --- | --- | --- | --- |
| Cc1cc(C)n(C(=O)c2nn(-c3ccc(Cl)cc3)cc2O)n1 | 4.98 µM | 4.95 µM | 71.4 µM | 92.8 µM | 16.6 µM | 6.23 µM | 3.94 µM | 6.28 µM | 4.66 µM | 9.19 µM | 3.96 µM | 3.94 µM | 3.72 µM | 3.65 µM | 74.3 µM | 1.27 µM | 4.87 µM | 1.81 µM | 3.37 µM | 6.17 µM | GI50 [11]: 7.05 µM; GI50 [18]: inactive; GI50 [20]: inactive; GI50 [21]: 4.42 µM; GI50 [22]: 4.58 µM; GI50 [23]: 8.13 µM; TGI [23]: 85.1 µM; GI50 [24]: 3.6 µM |
| O=C1CC(=O)N(C(=O)c2nn(-c3ccc(Cl)cc3)cc2O)N1 | 8.08 µM | 1.6 µM | 50.1 µM | 85.2 µM | 1.86 µM | 0.98 µM | 0.33 µM | 5.26 µM | 0.73 µM | 1.52 µM | 0.77 µM | 1.37 µM | 0.36 µM | 0.42 µM | 10.8 µM | 0.93 µM | 0.85 µM | 0.15 µM | 0.5 µM | 0.53 µM | GI50 [11]: 0.36 µM; GI50 [25]: 0.41 µM; GI50 ([18]; K562, 48 h): 0.29 µM; GI50 [20]: 0.26 µM; GI50 [26]: inactive; GI50 [21]: 0.94 µM; GI50 [22]: 0.31 µM; GI50 [23]: 1.51 µM; TGI [23]: 86.2 µM; GI50 [24]: 0.51 µM |
| N#Cc1cnn(C(=O)c2nn(-c3ccc(Cl)cc3)cc2O)c1N | 0.64 µM | 0.46 µM | 11.9 µM | 65 µM | 0.56 µM | 0.57 µM | 0.29 µM | 0.63 µM | 0.37 µM | 0.46 µM | 0.33 µM | 0.44 µM | 0.2 µM | 0.27 µM | 3.23 µM | 0.55 µM | 0.38 µM | 0.16 µM | 0.35 µM | 0.44 µM | GI50 [11]: 0.33 µM; LC50 (concentration killing 50% of cells) [13]: 44.3 µM; GI50 [25]: 0.29 µM; GI50 ([18]; K562, 48 h): 0.25 µM; GI50 [20]: 0.28 µM; GI50 ([26]; SK-MEL-2, 48 h): 0.91 µM; GI50 [21]: 0.37 µM; GI50 [22]: 0.51 µM; GI50 [23]: 0.61 µM; TGI [23]: 12.6 µM; CC50 ([23]; read-out: LC50 (the source's name)): 64.3 µM; GI50 [24]: 0.45 µM |
| CC1=NN(C(=O)c2nn(-c3ccc(Cl)cc3)cc2O)C(=O)C1 | 3.32 µM | 1.82 µM | 70.5 µM | 93.6 µM | 1.06 µM | 5.22 µM | 1.2 µM | 3.06 µM | 1.4 µM | 2.4 µM | 1.17 µM | 1.55 µM | 0.82 µM | 1.03 µM | 52.9 µM | 1.21 µM | 2.21 µM | 0.23 µM | 1.42 µM | 0.85 µM | GI50 [25]: 1.87 µM; GI50 ([18]; K562, 48 h): 0.65 µM; GI50 [20]: 0.42 µM; GI50 [21]: 1.89 µM; GI50 [22]: 15.4 µM; GI50 [23]: 3.09 µM; TGI [23]: 95.4 µM; GI50 [24]: 3.16 µM |
| Cc1c2c(nn1C(=O)c1nn(-c3ccc(Cl)cc3)cc1O)-c1ccccc1CC2 | 0.072 µM | 0.14 µM | 52.1 µM | 86.4 µM | 0.21 µM | 0.05 µM | 0.037 µM | 0.092 µM | 0.045 µM | 0.264 µM | 0.051 µM | 0.075 µM | 0.034 µM | 0.042 µM | 10.2 µM | 0.099 µM | 0.071 µM | 0.02 µM | 0.041 µM | 0.054 µM | GI50 [11]: 0.037 µM; GI50 [25]: 0.043 µM; GI50 ([18]; K562, 48 h): 0.03 µM; GI50 ([26]; SK-MEL-2, 48 h): 5.54 µM; GI50 [21]: 0.046 µM; GI50 [22]: 0.047 µM; GI50 [23]: 0.221 µM; TGI [23]: 86.3 µM; GI50 [24]: 0.045 µM |
| O=C(c1nn(-c2ccc(Cl)cc2)cc1O)n1nc(-c2ccco2)cc1C(F)(F)F | 2.6 µM | 4.14 µM | 63.7 µM | 89.4 µM | 2.67 µM | 10.5 µM | 1.97 µM | 9.22 µM | 2.71 µM | 2.43 µM | 2.42 µM | 2.37 µM | 7.23 µM | 1.76 µM | 80.7 µM | 1.72 µM | 1.99 µM | 0.48 µM | 5.18 µM | 0.83 µM | GI50 [11]: 26.3 µM; GI50 [25]: 2.55 µM; GI50 ([18]; K562, 48 h): 1.72 µM; GI50 ([26]; SK-MEL-2, 48 h): 3.82 µM; GI50 [21]: 1.6 µM; GI50 [22]: 0.03 µM; GI50 [23]: 4.59 µM; TGI [23]: 88.5 µM; GI50 [24]: 4.37 µM |
